Measured values published in ChEMBL document CHEMBL2010720, “Synthesis and evaluation of ursolic acid derivatives as potent cytotoxic agents” (Bioorg Med Chem Lett, 2012).

Columns and labels:
AGS [1] = assay: Cytotoxicity against human AGS cells after 48 hrs by MTT assay; assay type: functional, cell-based
Summary of the method: (§1)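 Cells seeded at 1×10^4 per well and treated 24 h later for 48 h at 10, 20, 40, 60, 80 and 100 µM, each in six wells. Compounds came from 20 mM DMSO stocks diluted in medium; the vehicle control matched the DMSO of the top dose. MTT was added for 4 h, formazan dissolved in DMSO and read at 570 nm. IC50 was taken as the concentration giving 50% growth inhibition.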

HT-29 = assay: Cytotoxicity against human HT-29 cells after 48 hrs by MTT assay; assay type: functional, cell-based; details: HT-29, 48 h; summary of the method: as §1
PC-3 = assay: Cytotoxicity against human PC3 cells after 48 hrs by MTT assay; assay type: functional, cell-based; details: PC-3, 48 h; summary of the method: as §1
HepG2 = assay: Cytotoxicity against human HepG2 cells after 48 hrs by MTT assay; assay type: functional, cell-based; details: HepG2, 48 h; summary of the method: as §1
AGS [2] = assay: Induction of apoptosis in human AGS cells assessed as viable cells at 10 uM after 24 hrs by annexin-V/PI staining-based flow cytometric analysis (reference value: 95.5%); assay type: functional; details: read-out: Activity
AGS [3] = assay: Cell cycle arrest in human AGS cells assessed as accumulation at sub-G0/G1 phase cells at 10 uM after 48 hrs by flow cytometry (reference value: 1.56 +/- 0.20%); assay type: functional
AGS [4] = assay: Induction of apoptosis in human AGS cells assessed as necrotic cells at 20 uM after 24 hrs by annexin-V/PI staining-based flow cytometric analysis (reference value: 0.1%); assay type: functional
AGS [5] = assay: Induction of apoptosis in human AGS cells assessed as viable cells at 20 uM after 24 hrs by annexin-V/PI staining-based flow cytometric analysis (reference value: 95.5%); assay type: functional; details: read-out: Activity
AGS [6] = assay: Induction of apoptosis in human AGS cells assessed as early apoptotic cells at 10 uM after 24 hrs by annexin-V/PI staining-based flow cytometric analysis (reference value: 1.9%); assay type: functional
AGS [7] = assay: Induction of apoptosis in human AGS cells assessed as early apoptotic cells at 20 uM after 24 hrs by annexin-V/PI staining-based flow cytometric analysis (reference value: 1.9%); assay type: functional
AGS [8] = assay: Cell cycle arrest in human AGS cells assessed as accumulation at G2/M phase cells at 10 uM after 48 hrs by flow cytometry (reference value: 35.37 +/- 3.73%); assay type: functional
AGS [9] = assay: Induction of apoptosis in human AGS cells assessed as late apoptotic cells at 5 uM after 24 hrs by annexin-V/PI staining-based flow cytometric analysis (reference value: 2.5%); assay type: functional
AGS [10] = assay: Induction of apoptosis in human AGS cells assessed as late apoptotic cells at 10 uM after 24 hrs by annexin-V/PI staining-based flow cytometric analysis (reference value: 2.5%); assay type: functional
AGS [11] = assay: Induction of apoptosis in human AGS cells assessed as late apoptotic cells at 20 uM after 24 hrs by annexin-V/PI staining-based flow cytometric analysis (reference value: 2.5%); assay type: functional
AGS [12] = assay: Cell cycle arrest in human AGS cells assessed as accumulation at S phase cells at 10 uM after 48 hrs by flow cytometry (reference value: 36.56 +/- 0.36%); assay type: functional
AGS [13] = assay: Induction of apoptosis in human AGS cells assessed as necrotic cells at 10 uM after 24 hrs by annexin-V/PI staining-based flow cytometric analysis (reference value: 0.1%); assay type: functional
AGS [14] = assay: Induction of apoptosis in human AGS cells assessed as early apoptotic cells at 5 uM after 24 hrs by annexin-V/PI staining-based flow cytometric analysis (reference value: 1.9%); assay type: functional
AGS [15] = assay: Induction of apoptosis in human AGS cells assessed as viable cells at 5 uM after 24 hrs by annexin-V/PI staining-based flow cytometric analysis (reference value: 95.5%); assay type: functional; details: read-out: Activity
AGS [16] = assay: Induction of apoptosis in human AGS cells assessed as necrotic cells at 5 uM after 24 hrs by annexin-V/PI staining-based flow cytometric analysis (reference value: 0.1%); assay type: functional
AGS [17] = assay: Cell cycle arrest in human AGS cells assessed as accumulation at G0/G1 phase cells at 10 uM after 48 hrs by flow cytometry (reference value: 28.07 +/- 3.52%); assay type: functional
AGS [18] = assay: Cell cycle arrest in human AGS cells assessed as accumulation at G0/G1 phase cells at 20.6 uM after 48 hrs by flow cytometry (reference value: 28.07 +/- 3.52%); assay type: functional
AGS [19] = assay: Cell cycle arrest in human AGS cells assessed as accumulation at S phase cells at 20.6 uM after 48 hrs by flow cytometry (reference value: 36.56 +/- 0.36%); assay type: functional
AGS [20] = assay: Cell cycle arrest in human AGS cells assessed as accumulation at sub-G0/G1 phase at 20.6 uM after 48 hrs by flow cytometry (reference value: 1.56 +/- 0.20%); assay type: functional
AGS [21] = assay: Cell cycle arrest in human AGS cells assessed as accumulation at G2/M phase cells at 20.6 uM after 48 hrs by flow cytometry (reference value: 35.37 +/- 3.73%); assay type: functional

SMILES | IC50 (AGS [1]) | IC50 (HT-29) | IC50 (PC-3) | IC50 (HepG2) | Activity (AGS [3]) | Activity (AGS [8]) | Activity (AGS [12]) | Activity (AGS [17]) | other results
C[C@H]1[C@H](C)CC[C@]2(C(=O)NC(CC(=O)O)C(=O)O)CC[C@]3(C)C(=CC[C@@H]4[C@@]5(C)CC[C@H](O)C(C)(C)[C@@H]5CC[C@]43C)[C@H]12 (stereo not given in full) | > 100 µM | > 100 µM | > 100 µM | > 100 µM |  |  |  |  | 
C[C@H]1[C@H](C)CC[C@]2(C(=O)NCCN)CC[C@]3(C)C(=CC[C@@H]4[C@@]5(C)CC[C@H](O)C(C)(C)[C@@H]5CC[C@]43C)[C@H]12 | 11.4 µM | 14.3 µM | < 10 µM | 21.3 µM | 92.64% | 2.51% | 66.66% | 30.83% | viability at 10 µM (AGS [2]): 59.9%; Activity (AGS [4]): 0.5%; viability at 20 µM (AGS [5]): 13.7%; Activity (AGS [6]): 27.7%; Activity (AGS [7]): 68.6%; Activity (AGS [9]): 6.1%; Activity (AGS [10]): 11.8%; Activity (AGS [11]): 17.2%; Activity (AGS [13]): 0.7%; Activity (AGS [14]): 8.9%; viability at 5 µM (AGS [15]): 84.7%; Activity (AGS [16]): 0.2%
CC(=O)O[C@H]1CC[C@]2(C)[C@H]3CC=C4[C@@H]5[C@@H](C)[C@H](C)CC[C@]5(C(=O)NCCN)CC[C@@]4(C)[C@]3(C)CC[C@H]2C1(C)C | < 10 µM | < 10 µM | < 10 µM | 12.4 µM | 88.3% | 46.72% | 1.42% | 51.86% | 
C[C@H]1[C@H](C)CC[C@]2(C(=O)NCCNC(=O)CN)CC[C@]3(C)C(=CC[C@@H]4[C@@]5(C)CC[C@H](O)C(C)(C)[C@@H]5CC[C@]43C)[C@H]12 | 10.2 µM |  | 19.6 µM |  | 44.69% | 71.45% | 11.23% | 17.72% | 
CC(=O)O[C@H]1C(=O)[C@@]2(C)[C@H]([C@H](OC(=O)c3ccccc3)[C@]3(O)C[C@H](OC(=O)[C@H](O)[C@@H](NC(=O)c4ccccc4)c4ccccc4)C(C)=C1C3(C)C)[C@]1(OC(C)=O)CO[C@@H]1C[C@@H]2O [PACLITAXEL] | < 10 µM | < 10 µM | 57.2 µM | 30.7 µM | 70.41% | 86.18% | 7.9% | 5.92% | 
CSCC[C@H](N)C(=O)NCCNC(=O)[C@]12CC[C@@H](C)[C@H](C)[C@H]1C1=CC[C@@H]3[C@@]4(C)CC[C@H](O)C(C)(C)[C@@H]4CC[C@@]3(C)[C@]1(C)CC2 | < 10 µM |  | < 10 µM | 16 µM | 50.03% | 68.65% | 18.46% | 12.9% | 
CC(=O)O[C@H]1CC[C@]2(C)[C@H]3CC=C4[C@@H]5[C@@H](C)[C@H](C)CC[C@]5(C(=O)NCCNC(=O)CN)CC[C@@]4(C)[C@]3(C)CC[C@H]2C1(C)C | < 10 µM | 20.2 µM | 14.3 µM | 15.5 µM | 75.45% | 37.66% | 25.37% | 36.97% | 
CC(=O)O[C@H]1CC[C@]2(C)[C@H]3CC=C4[C@@H]5[C@@H](C)[C@H](C)CC[C@]5(C(=O)NCCNC(=O)[C@@H](N)Cc5ccccc5)CC[C@@]4(C)[C@]3(C)CC[C@H]2C1(C)C | < 10 µM | < 10 µM | < 10 µM | < 10 µM | 87.64% | 35.31% | 2.06% | 63.49% | 
C[C@H]1[C@H](C)CC[C@]2(C(=O)NC(CCC(=O)O)C(=O)O)CC[C@]3(C)C(=CC[C@@H]4[C@@]5(C)CC[C@H](O)C(C)(C)[C@@H]5CC[C@]43C)[C@H]12 (stereo not given in full) | > 100 µM | > 100 µM | > 100 µM | > 100 µM |  |  |  |  | 
CSCC[C@H](N)C(=O)NCCNC(=O)[C@]12CC[C@@H](C)[C@H](C)[C@H]1C1=CC[C@@H]3[C@@]4(C)CC[C@H](OC(C)=O)C(C)(C)[C@@H]4CC[C@@]3(C)[C@]1(C)CC2 | < 10 µM | < 10 µM | < 10 µM | < 10 µM | 82.38% | 45.03% | 0% | 54.97% | 
C[C@H]1[C@H](C)CC[C@]2(C(=O)O)CC[C@]3(C)C(=CC[C@@H]4[C@@]5(C)CC[C@H](O)C(C)(C)[C@@H]5CC[C@]43C)[C@H]12 [URSOLIC ACID] | 20.6 µM | 25.3 µM | 22.3 µM | 53.4 µM |  |  |  |  | Activity (AGS [18]): 33.2%; Activity (AGS [19]): 14.64%; Activity (AGS [20]): 86.53%; Activity (AGS [21]): 52.16%
C[C@H]1[C@H](C)CC[C@]2(C(=O)NCCNC(=O)[C@@H](N)Cc3ccccc3)CC[C@]3(C)C(=CC[C@@H]4[C@@]5(C)CC[C@H](O)C(C)(C)[C@@H]5CC[C@]43C)[C@H]12 | < 10 µM |  | < 10 µM |  | 47.73% | 45.59% | 11.79% | 42.62% | 
